Vif imaging: HIV Vif self-association inhibitors, primary screen, imaging, HEK293T, single point. HEK293T cells, Vif self-association by quenched fluorescence, 24 h. inhibition, % at 7.49 µM. AID 602346, 2012. actives 0.35% (n = 340,000); in the data active means inhibition above about 50%, passing the limit was not always enough
SMARCA2 activ: SMARCA2 (BRM) function activators, primary screen, cell-based, luminescence, high throughput | MG213 cells, MMTV-luciferase reporter, dexamethasone, overnight | activation, % at 9.1 µM | actives 1% (n = 370,000); in the data active means activation above about 7.8%
SR-BI uptake up: activators of SR-BI mediated DiI-HDL uptake, primary screen, ldlA[mSR-BI] CHO cells, DiI fluorescence; activation, % at 12.5 µM; actives 0.096% (n = 320,000); 3 h; 100 = double the neutral-control signal; AID 504775, 2011;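 active means mean replicate activation of at least 60% and every replicate at or above 60%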
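Test system: SR-BI-overexpressing, LDLR-lacking CHO cells; Also added: labelled HDL, 10 µg/mL; Measured by: bottom-read cell fluorescence after medium removal, ex 550/em 595 nm; Timing: 3 h uptake period with compound, 37 °C; Buffer or medium: F12, 0.5% BSA, 25 mM HEPES; Doses: single compound concentration, delivered by pin transfer.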
TAG inh: inhibitors of triacylglycerol accumulation, primary screen, cell-based, uHTS, fluorescence, H9c2 | H9c2 cells, Nile Red lipid (TAG) fluorescence; cells loaded with 200 µM oleic acid | inhibition, % at 12.5 µM | AID 651582, 2012 | actives 0.66% (n = 230,000);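 active means pattern-corrected inhibition of lipid staining of at least 50% with the nuclear-stain viability signal not falling by more than 50%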
SR-BI DiI inh: inhibitors of SR-BI mediated HDL lipid uptake, primary screen, ldlA[mSR-BI] cells, fluorescence, single point; ldlA[mSR-BI] CHO cells, DiI-HDL uptake fluorescence, 3 h; inhibition, % at 12.5 µM; actives 0.96% (n = 320,000); AID 488896, 2010;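 active means mean replicate inhibition of at least 70% and a set share of replicates each scoring 70 or more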
Target sequence (Q61009 whole entry, looked up): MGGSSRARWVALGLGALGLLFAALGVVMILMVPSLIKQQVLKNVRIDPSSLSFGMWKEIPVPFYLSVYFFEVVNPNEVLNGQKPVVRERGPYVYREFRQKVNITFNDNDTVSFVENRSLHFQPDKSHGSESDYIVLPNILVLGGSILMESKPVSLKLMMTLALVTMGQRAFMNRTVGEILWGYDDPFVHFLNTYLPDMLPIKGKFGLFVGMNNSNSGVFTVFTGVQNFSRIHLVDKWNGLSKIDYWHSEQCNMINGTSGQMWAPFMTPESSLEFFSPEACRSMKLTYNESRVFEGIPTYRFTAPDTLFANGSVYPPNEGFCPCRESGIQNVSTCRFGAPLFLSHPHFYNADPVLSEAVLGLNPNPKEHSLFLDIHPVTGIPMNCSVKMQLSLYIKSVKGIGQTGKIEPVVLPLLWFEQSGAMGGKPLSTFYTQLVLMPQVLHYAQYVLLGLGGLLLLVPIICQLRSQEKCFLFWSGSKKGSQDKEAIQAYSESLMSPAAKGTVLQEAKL
A number is an active result. An excerpt weighted towards active compounds, which were near 2.5% of everything screened.

Results for O=C(NNc1ccc([N+](=O)[O-])cn1)Nc1ccc(N=Nc2ccccc2)cc1 ?
Vif imaging: inactive; SMARCA2 activ: inactive; SR-BI uptake up: inactive; TAG inh: inactive; SR-BI DiI inh: 100

What do the screens show for `O=[N+]([O-])c1ccc(SN2CCCCC2)c([N+](=O)[O-])c1`?
SMARCA2 activ: inactive

What do the screens show for `C=C(C)n1c(=O)n(Cc2ccc(C)cc2)c2ccccc21`?
Vif imaging: 69; SMARCA2 activ: inactive; SR-BI uptake up: inactive; SR-BI DiI inh: inactive

Results for O=C(CN1CCN(CC(=O)Nc2ccc(OCc3ccccc3)cc2)CC1)Nc1ccc(F)cc1 ?
Vif imaging: inactive; SR-BI uptake up: 451; SR-BI DiI inh: inactive

What do the screens show for `CC1(C)C2CCC13CS(=O)(=O)N[C@@H]3C2` (stereo partly specified)?
Vif imaging: inactive; SMARCA2 activ: inactive; SR-BI uptake up: 118; TAG inh: inactive; SR-BI DiI inh: inactive

What do the screens show for `Cc1ccc(-c2cc(-c3ccco3)c3c(N)c(C(=O)NN)oc3n2)cc1`?
Vif imaging: inactive; SMARCA2 activ: inactive; SR-BI uptake up: inactive; TAG inh: inactive; SR-BI DiI inh: 78

What do the screens show for `Cc1onc(-c2ccccc2)c1C(=O)NC(=S)NNC(=O)c1ccc(O)cc1`?
Vif imaging: inactive; SMARCA2 activ: inactive; SR-BI uptake up: inactive; SR-BI DiI inh: inactive

How did COC(=O)[C@@]12CCCCC=C1N(CCc1ccc(Cl)cc1)C(=O)[C@H]2CC(=O)NCc1cccc2ccccc12 do in these assays?
SMARCA2 activ: inactive

Results for O=C(N[C@H](C(=O)N1CCC[C@H]1C(=O)NCCc1ccccc1Cl)C1CCCCC1)C1CC1 ?
SMARCA2 activ: inactive

Results for CCC(C)CNC(=O)c1oc(=O)c2ccccc2c1-c1ccc(C)cc1 (stereo unspecified) ?
SMARCA2 activ: inactive

Results for O=C(CCCc1nc2ccccc2s1)NC(c1ccccc1)c1ccccc1 ?
Vif imaging: inactive; SMARCA2 activ: 7.9; SR-BI uptake up: inactive; SR-BI DiI inh: inactive

How did CCCCS(=O)(=O)N1CCCc2nc(-c3ccc(Br)cc3)ccc21 do in these assays?
SMARCA2 activ: inactive

What do the screens show for `Nn1c(SCC(=O)Nc2ccccc2-c2ccccc2)nnc1-c1cc(-c2ccc(Cl)cc2)n[nH]1`?
SMARCA2 activ: inactive

Results for Cc1cc(C)c(C)c(S(=O)(=O)N2CCCN(C)CC2)c1C ?
Vif imaging: inactive; SMARCA2 activ: inactive; SR-BI uptake up: inactive; SR-BI DiI inh: inactive

How did O=C(c1cnn2c(C(F)(F)F)cc(-c3ccco3)nc12)N1CCc2ccccc2C1 do in these assays?
SMARCA2 activ: inactive; SR-BI uptake up: inactive; SR-BI DiI inh: 83

What do the screens show for `O=C(NCCc1c[nH]c2ccccc12)c1ccc2c(c1)ncn2C1CCCCC1`?
SMARCA2 activ: inactive

Results for COc1cc(/C=N/NC(=O)c2ccc(-c3ccccc3)cc2)cc(OC)c1OC ?
Vif imaging: inactive; SMARCA2 activ: inactive; SR-BI uptake up: inactive; SR-BI DiI inh: inactive

What do the screens show for `CC(C)(C)OC(=O)/C=C/[C@@H](CCCCl)Sc1ccc(C(C)(C)C)cc1`?
SMARCA2 activ: inactive

Results for COc1cc(C(=O)Oc2cccnc2)cc(OC)c1OC ?
Vif imaging: inactive; SMARCA2 activ: inactive; SR-BI uptake up: inactive; SR-BI DiI inh: inactive

What do the screens show for `CCCCCCCCN1C(=O)[C@@H](CC(=O)NCCCOC)C[C@@]2(C(=O)OC)C1=C[C@H](COCc1ccccc1)O[C@@H]2C`?
SMARCA2 activ: inactive

Results for N#Cc1c(-c2cccs2)cc(-c2cccs2)[nH]c1=O ?
Vif imaging: 51.0; SMARCA2 activ: inactive; SR-BI uptake up: inactive; TAG inh: inactive; SR-BI DiI inh: inactive

Results for CC(c1ccccc1)n1cc(C(=O)N2CCCC2)nn1 (stereo unspecified) ?
SMARCA2 activ: inactive

What do the screens show for `Cc1nnc2sc(SCc3ccc(Cl)cc3)nn2c1=O`?
Vif imaging: inactive; SMARCA2 activ: inactive; SR-BI uptake up: inactive; SR-BI DiI inh: inactive

How did COc1cc(-c2cc(C(=O)Nc3cccc(C(C)=O)c3)c3ccccc3n2)cc(OC)c1OC do in these assays?
Vif imaging: inactive; SMARCA2 activ: inactive; SR-BI uptake up: inactive; SR-BI DiI inh: 85

What do the screens show for `CCOC(=O)Cn1c(COc2ccccc2OC)[n+](C)c2ccccc21`?
Vif imaging: 66; SMARCA2 activ: inactive; TAG inh: inactive

Results for CCc1ccc(C(=O)COC(=O)c2cc([N+](=O)[O-])ccc2N2CCOCC2)cc1 ?
Vif imaging: inactive; SMARCA2 activ: inactive; SR-BI uptake up: inactive; TAG inh: inactive; SR-BI DiI inh: 80.8

Results for CC1=CC(C)(C)N2C(=O)C3(NCCc4c3[nH]c3ccccc43)c3cc(C)cc1c32 (stereo unspecified) ?
Vif imaging: inactive; SMARCA2 activ: inactive; SR-BI uptake up: inactive; TAG inh: 68; SR-BI DiI inh: 88

What do the screens show for `Cc1ccc(C(=O)OCC(=O)NC(=O)c2ccccc2)o1`?
Vif imaging: inactive; SMARCA2 activ: inactive; SR-BI uptake up: inactive; TAG inh: inactive; SR-BI DiI inh: inactive

What do the screens show for `CN1C(=O)C(O)(CC(=O)c2ccccn2)c2cc(Br)ccc21` (stereo unspecified)?
Vif imaging: inactive; SMARCA2 activ: inactive; SR-BI uptake up: inactive; TAG inh: 53; SR-BI DiI inh: inactive

Results for C/C(=N\NC(=O)c1cc(-c2cccnc2)nc2ccccc12)c1ccccc1O ?
Vif imaging: inactive; SMARCA2 activ: inactive; SR-BI uptake up: inactive; SR-BI DiI inh: 107

What do the screens show for `Cc1cc(NC(=O)/C=C/c2ccc(F)cc2)n(-c2nc3ccccc3[nH]2)n1`?
Vif imaging: inactive; SMARCA2 activ: inactive; SR-BI uptake up: inactive; SR-BI DiI inh: inactive

How did Cc1ccc(C(C)C)c(OCc2ccc(C(=O)N/N=C/c3ccc(O)cc3O)cc2)c1 do in these assays?
Vif imaging: inactive; SMARCA2 activ: inactive; SR-BI uptake up: inactive; SR-BI DiI inh: 129

What do the screens show for `N#Cc1ccc(S(=O)(=O)N2CCCc3nc(-c4ccc(Br)cc4)ccc32)cc1`?
SMARCA2 activ: inactive

Results for S=c1[nH]ccn1-c1cccc(Cl)c1Cl ?
Vif imaging: 52; SMARCA2 activ: inactive; SR-BI uptake up: inactive; TAG inh: inactive; SR-BI DiI inh: inactive

Results for COc1ccc2nc(/C(C#N)=C\c3ccc(Oc4ccc([N+](=O)[O-])cn4)cc3)[nH]c2c1 ?
Vif imaging: inactive; SMARCA2 activ: 12; SR-BI uptake up: inactive; SR-BI DiI inh: inactive
